Sampled rows, rich in hits. Any-hit rate of the full collection: about 3.2%.
S100A4 inh HTS = blocks human S100A4 binding to myosin IIA peptide | P26447 | 0.14% of 360,000 active | inhibition, % at 10.7 µM | S100A4/TAMRA-MyoIIA peptide fluorescence polarization;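 active = mean inhibition of at least 70% across replicates, with every replicate also reaching that level; inconclusive = mean inhibition reaches 70% but some replicates fall short; inactive = mean inhibition below 70%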
Target sequence (P26447 whole entry, looked up): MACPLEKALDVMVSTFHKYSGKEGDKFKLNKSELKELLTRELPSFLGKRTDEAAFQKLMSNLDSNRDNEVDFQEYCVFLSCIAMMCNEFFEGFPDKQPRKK
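Material: S100A4 monomer protein / Buffer or medium: 50 mM HEPES pH 7.2, 10 mM CaCl2, 100 mM KCl / Times: 5 min incubation before reading / Benchmarks: neutral control DMSO, positive control TFP / Reagent: labelled myosin peptide probe, 5 nM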
DENV2 CPE rescue = protects cells from dengue virus 2 cytopathic effect; DENV2-infected cells, cytopathic effect rescue, plate reader; CPE inhibition, % at 9.99 µM; 1.7% of 350,000 active; AID 651640; in the data active = CPE inhibition above about 20%, passing the limit was not always enough; inconclusive = no clear call, values can overlap the other calls; tested in BHK-21 cells
Cneo AK release = Cryptococcus neoformans lysis via adenylate kinase release; C. neoformans lysis, adenylate kinase release luminescence, 4 h; normalised: neutral wells 0, clomiphene wells 100; lysis activity, % at 15 µM; 0.2% of 360,000 active; AID 651654;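 active = mean lysis activity across replicates of at least 80%, whatever share of replicates individually reach that level; inactive = mean lysis activity below 80%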
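Assay system: Cryptococcus neoformans yeast cells / Dosing: single-point compound dose / Timing: 4 h at 37 °C static, read 1 h later / Measured by: luminescence of released adenylate kinase using an AK detection reagent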
PfHsp90 yeast 2 = growth inhibition of yeast expressing Plasmodium Hsp90. S. cerevisiae expressing PfHsp90, BacTiter-Glo ATP, 48 h; yeast lacking PDR1 and PDR3 efflux regulators. inhibition, % at 9.4 µM. 0.32% of 310,000 active;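 active = every replicate shows inhibition above about 80%, whatever the replicate mean, limit read from the data; inconclusive = mean inhibition reaches the set limit but some replicate falls short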
Ecoli rRNA inh = inhibitors of bacterial rRNA selective over humanized ribosomes | E. coli WT GFP vs humanized-ribosome RFP mutants, fluorescence, 24 h; hits give low values; DMSO median 0, no signal -100 | GFP signal change (wild-type ribosome), % (test concentration not listed) | 1.6% of 350,000 active | AID 720706;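 active = significant combined selectivity score with lowered wild-type GFP, culture density cut under 30%, mutant RFP and density less affected; inactive = any of these conditions unmet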
MLL AF4-AF9 inh = inhibitors of human MLL-AF4/AF9 interaction; inhibition, % at 10 µM; 0.47% of 350,000 active; P42568; AlphaScreen, biotin-AF4 peptide binding to FLAG-AF9;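 active = every replicate reaching a set inhibition limit, whatever the replicate mean, cut at about 25% in these data; inconclusive = mean inhibition reaches that limit but some replicates miss it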
Each line names hits and unclear results; the compound was inactive in the other large screens.

CN(Cc1c(F)cccc1Cl)C(=O)c1ccc(NS(=O)(=O)c2ccc3[nH]c(=O)[nH]c3c2)cc1	Ecoli rRNA inh -22
COc1ccccc1CN1[C@@H](CC(C)=O)c2cc(C(F)(F)F)ccc2S1(=O)=O	DENV2 CPE rescue 71 (no result: PfHsp90 yeast 2)
COc1ccc(NC(=O)CSc2nc3ccc(OC)cc3[nH]2)cc1	none
O=C1/C(=C/c2cccs2)CCC/C1=C\c1cccs1	none
O=Cc1ccc(N2CCCC2)c([N+](=O)[O-])c1	none (no result: Cneo AK release)
CCN(CC)C(=O)Oc1nnc(SC(C)C)n1-c1ccc(Cl)cc1	Ecoli rRNA inh -29 (no result: Cneo AK release)
CCOC(=O)CNC(=S)N(Cc1ccccc1F)C1CCCCC1	none
CCCNC(=O)N1[C@@H]2c3ccc(-c4ccccc4OC)c(=O)n3C[C@@H]2[C@@H](CO)[C@@H]1C(=O)NC1CCC1	S100A4 inh HTS 116 (no result: PfHsp90 yeast 2)
CC(C)CC#Cc1ccc([C@@H]2[C@H](CO)N3CCCCN(S(=O)(=O)Cc4ccccc4)C[C@@H]23)cc1	DENV2 CPE rescue 23 (no result: PfHsp90 yeast 2)
CSC(=NS(=O)(=O)c1ccccc1)NNC(=O)c1c(-c2c(Cl)cccc2Cl)noc1C	Ecoli rRNA inh -21 (no result: Cneo AK release, PfHsp90 yeast 2)
COc1ccccc1NCC(=O)Nc1cc(S(=O)(=O)N2CCOCC2)ccc1N1CCOCC1	none (no result: Cneo AK release)
COc1ccc2nc(C)cc(N3CCC(C(N)=O)CC3)c2c1	none
CN(C)C(=O)c1cccc(-c2ccc3n(c2=O)C[C@H]2[C@H](CO)[C@@H](C(=O)NCC4CC4)N[C@@H]32)c1	none (no result: PfHsp90 yeast 2)
CCCC#Cc1ccc2c(c1)O[C@@H](CN(C)CCC)[C@H](C)CN([C@@H](C)CO)S2(=O)=O	none (no result: PfHsp90 yeast 2)
Cc1cc(Br)cn2c(Cc3cccc(F)c3)c(-c3ccc(Cl)cc3)nc12	Ecoli rRNA inh -32 (no result: PfHsp90 yeast 2)
O=C(OC(C(=O)NCc1ccccc1)c1ccco1)c1ccccc1 (configuration not stated)	DENV2 CPE rescue 38 (no result: PfHsp90 yeast 2, Ecoli rRNA inh)
COc1ccc(NC(=O)N(C)C[C@H]2Oc3ccc(NS(=O)(=O)c4ccc(C)cc4)cc3C(=O)N([C@H](C)CO)C[C@H]2C)cc1	none (no result: S100A4 inh HTS, DENV2 CPE rescue, Cneo AK release, PfHsp90 yeast 2, MLL AF4-AF9 inh)
Cn1c(SCC(=O)Nc2ccccc2F)nnc1-c1cccnc1	none
O=C(NCCc1csc(-c2cccnc2)n1)c1ccccc1	none
C[C@@H]1CN([C@H](C)CO)S(=O)(=O)c2ccc(C#CC3CCCC3)cc2O[C@@H]1CN(C)C	none (no result: PfHsp90 yeast 2)
COc1ccc2c3c([nH]c2c1)[C@H](CO)N(S(C)(=O)=O)CC31CCN(Cc2cccc(F)c2)CC1	MLL AF4-AF9 inh 36 (no result: S100A4 inh HTS, Cneo AK release, PfHsp90 yeast 2)
C[C@@H]1CCCCO[C@@H](CN(C)S(=O)(=O)c2ccccc2)[C@@H](C)CN([C@H](C)CO)C(=O)c2cc(NC(=O)Nc3ccc(C(F)(F)F)cc3)ccc2O1	none (no result: PfHsp90 yeast 2)
C[C@H](CO)N1C[C@H](C)[C@@H](CN(C)C)OCCCC[C@H](C)Oc2ccc(NC(=O)c3ccncc3)cc2C1=O	DENV2 CPE rescue 65 (no result: PfHsp90 yeast 2)
CC(C)NC(=O)Nc1cccc2c1O[C@H](CN(C)Cc1ccc3c(c1)OCO3)[C@@H](C)CN([C@@H](C)CO)C2=O	none (no result: DENV2 CPE rescue, Cneo AK release, PfHsp90 yeast 2)
O=C(C[C@H]1C(=O)N(Cc2ccccc2)C[C@@H]1Cc1ccccc1)Nc1ccc(Br)cc1	DENV2 CPE rescue 25.6 (no result: PfHsp90 yeast 2)
O=C(Nc1cc(F)ccc1F)N1CCCCN2[C@H](CO)[C@H](c3ccc(-c4ccccc4)cc3)[C@H]2C1	DENV2 CPE rescue 62 (no result: PfHsp90 yeast 2)
COc1ccc2c3c([nH]c2c1)[C@@H](CO)N(C(=O)c1cccc(F)c1)CC31CCN(C(=O)c2cccc(F)c2)CC1	DENV2 CPE rescue 22 (no result: Cneo AK release, PfHsp90 yeast 2)
C[C@@H]1CCCCO[C@@H](CN(C)C(=O)c2ccncc2)[C@@H](C)CN([C@H](C)CO)C(=O)c2cc(NC(=O)c3ccccc3)ccc2O1	none (no result: PfHsp90 yeast 2)
